The text below walks through data of ChEMBL document CHEMBL3352526, “4-Quinolone-3-carboxylic acids as cell-permeable inhibitors of protein tyrosine phosphatase 1B” (Bioorg Med Chem, 2014).

Usually IC50 stands for the concentration at which inhibition is half-maximal. As usually defined, the Ki is the dissociation constant of the complex between target and ligand, obtained from inhibition or displacement. High values mean weaker binding, low ones tighter binding. Broadly, the inhibition is the drop in the measured response relative to a control, in per cent. Read a high inhibition as strong suppression.

Active and inactive are the calls of the source. No cut-off for these calls is given here. Bounds are passed on as bounds.

The target in assay [1] is T1, Tyrosine-protein phosphatase non-receptor type 2 (Homo sapiens, UniProt P17706).
T1 sequence (P17706 whole entry): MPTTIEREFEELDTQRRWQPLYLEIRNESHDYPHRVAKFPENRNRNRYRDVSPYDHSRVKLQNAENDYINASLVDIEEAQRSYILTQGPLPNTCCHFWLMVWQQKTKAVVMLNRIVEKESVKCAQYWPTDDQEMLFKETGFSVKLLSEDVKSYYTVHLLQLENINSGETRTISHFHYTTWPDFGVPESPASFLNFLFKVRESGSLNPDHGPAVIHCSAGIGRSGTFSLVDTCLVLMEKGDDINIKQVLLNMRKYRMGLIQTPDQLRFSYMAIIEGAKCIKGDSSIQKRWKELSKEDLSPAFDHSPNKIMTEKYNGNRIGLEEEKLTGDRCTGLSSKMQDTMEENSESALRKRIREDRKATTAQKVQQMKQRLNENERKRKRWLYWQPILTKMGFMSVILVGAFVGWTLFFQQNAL
Briefly: Inhibition of TCPTP (unknown origin) using pNPP as substrate by colorimetric assay. Particulars: read-out: IC50 (converted). The method, boiled down: (§1)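 GST-PTP1B or GST-TCPTP at 30 nmol/L, 2 mmol/L pNPP, 50 mmol/L MOPS pH 6.5, 2% DMSO, compounds serially diluted from DMSO. Hydrolysis followed continuously at 405 nm for 3 min at 30 °C. IC50 from nonlinear fit of % inhibition vs concentration with Hill coefficient; means ± SD of three replications.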

Assay [2] deals with T2, Tyrosine-protein phosphatase non-receptor type 1 (Homo sapiens, UniProt P18031).
T2 sequence (P18031 whole entry): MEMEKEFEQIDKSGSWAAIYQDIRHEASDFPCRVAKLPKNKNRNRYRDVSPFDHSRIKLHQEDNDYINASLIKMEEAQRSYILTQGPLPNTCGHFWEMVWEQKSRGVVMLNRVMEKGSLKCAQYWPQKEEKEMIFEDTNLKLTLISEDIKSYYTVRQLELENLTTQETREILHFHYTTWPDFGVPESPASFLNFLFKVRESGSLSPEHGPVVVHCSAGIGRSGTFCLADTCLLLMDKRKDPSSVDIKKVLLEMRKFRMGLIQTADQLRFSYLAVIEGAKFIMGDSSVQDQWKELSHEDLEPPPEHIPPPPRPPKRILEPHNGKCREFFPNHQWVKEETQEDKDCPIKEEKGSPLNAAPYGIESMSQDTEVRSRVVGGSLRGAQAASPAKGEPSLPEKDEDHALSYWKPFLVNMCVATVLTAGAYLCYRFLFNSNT
The experiment in a line: Competitive inhibition of PTP1B (unknown origin) using pNPP as substrate by Lineweaver-Burk plot. The method, boiled down: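 Kinetics in 100 µL of 50 mmol/L MOPS pH 6.5 with 30 nmol/L PTP1B, pNPP in 2-fold dilutions from 80 mmol/L, at several inhibitor concentrations. Ki taken from a linear replot of apparent Km/Vmax (slope of double-reciprocal plot) against [I].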

Assay [3] concerns the target T3, Receptor-type tyrosine-protein phosphatase F (Homo sapiens, UniProt P10586). The experiment in a line: Inhibition of LAR (unknown origin) using 3-o-methylfluorescein phosphatase substrate at 20 ug/ml by colorimetric assay.
The target in assay [4] is Tyrosine-protein phosphatase non-receptor type 6 (Homo sapiens, UniProt P29350). The experiment in a line: Inhibition of SHP1 (unknown origin) using 3-o-methylfluorescein phosphatase substrate by colorimetric assay. Particulars: read-out: IC50 (converted). The method, boiled down: (§2)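 SHP1, SHP2 or LAR recombinant enzyme at 20 nmol/L with 10 µmol/L OMFP in 50 mmol/L MOPS pH 6.5, 2 mmol/L DTT, 1 mmol/L EDTA, 2% DMSO, 30 °C. Fluorescent product read at ex 485/em 530 nm; initial rate from the early linear part of the kinetic curve.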

For assay [5], the target named is T4, Tyrosine-protein phosphatase non-receptor type 1 (Homo sapiens) (UniProt P18031).
T4 sequence (whole entry): T2 sequence (P18031 whole entry)
Briefly: Inhibition of PTP1B (unknown origin) expressed in CHO cells co-expressing human IRbeta assessed as increase in insulin-stimulated IRbeta phosphorylation at 90 uM after 1 hr by Western blotting analysis. The assay is classed as cell-based. The method, boiled down: (§3)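 CHO/hIR cells grown in F12 with 10% FBS, penicillin/streptomycin, 37 °C, 5% CO2. After 2 h serum starvation, compound for 1 h, then 10 nM insulin for 10 min. Lysates in SDS loading buffer run on 8% SDS-PAGE, blotted with anti-pTyr (PY20); β-actin as loading control.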

The species entered for assay [6] is Homo sapiens. Briefly: Selectivity ratio of IC50 for LAR (unknown origin) to IC50 for PTP1B (unknown origin).
The species named for assay [7] is Homo sapiens. Briefly: Selectivity ratio of IC50 for SHP2 (unknown origin) to IC50 for PTP1B (unknown origin).
Assay [8] concerns the target T2, Tyrosine-protein phosphatase non-receptor type 1. Briefly: Inhibition of PTP1B (unknown origin) using pNPP as substrate by colorimetric assay. The method, boiled down:
as §1

The target of assay [9] is T5, Tyrosine-protein phosphatase non-receptor type 11 (Homo sapiens) (UniProt Q06124).
T5 sequence (whole entry): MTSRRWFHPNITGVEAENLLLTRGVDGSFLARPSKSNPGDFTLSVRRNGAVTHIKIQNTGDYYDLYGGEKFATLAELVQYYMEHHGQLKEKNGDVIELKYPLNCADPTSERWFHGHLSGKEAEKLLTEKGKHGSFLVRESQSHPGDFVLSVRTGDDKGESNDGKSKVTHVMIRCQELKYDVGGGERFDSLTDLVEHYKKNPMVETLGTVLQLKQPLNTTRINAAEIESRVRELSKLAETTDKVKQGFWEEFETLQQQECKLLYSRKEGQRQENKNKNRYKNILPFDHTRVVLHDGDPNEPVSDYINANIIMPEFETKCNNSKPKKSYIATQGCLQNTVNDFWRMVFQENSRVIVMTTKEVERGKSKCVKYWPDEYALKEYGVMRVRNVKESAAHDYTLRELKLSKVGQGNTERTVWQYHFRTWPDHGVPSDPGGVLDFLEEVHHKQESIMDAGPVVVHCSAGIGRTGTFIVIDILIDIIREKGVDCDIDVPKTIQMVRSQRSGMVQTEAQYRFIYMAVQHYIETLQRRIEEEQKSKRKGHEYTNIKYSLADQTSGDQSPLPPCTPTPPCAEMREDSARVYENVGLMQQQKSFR
The experiment in a line: Inhibition of SHP2 (unknown origin) using 3-o-methylfluorescein phosphatase substrate at 20 ug/ml by colorimetric assay.

Assay [10] concerns the target T3, Receptor-type tyrosine-protein phosphatase F. The experiment in a line: Inhibition of LAR (unknown origin) using 3-o-methylfluorescein phosphatase substrate by colorimetric assay. Put shortly: as §2
The target in assay [11] is T4, Tyrosine-protein phosphatase non-receptor type 1 (Homo sapiens). Briefly: Inhibition of PTP1B (unknown origin) expressed in CHO cells co-expressing human IRbeta assessed as increase in insulin-stimulated IRbeta phosphorylation at 3 to 30 uM after 1 hr by Western blotting analysis. Type of assay: cell-based. Put shortly:
as §3
On the technique in general: Immunoblotting shows a protein as a band on a membrane.

Assay [12] deals with T6, Tyrosine-protein phosphatase non-receptor type 11 (Homo sapiens, UniProt Q06124).
T6 sequence (Q06124 whole entry): T5 sequence (whole entry)
Briefly: Inhibition of SHP2 (unknown origin) using 3-o-methylfluorescein phosphatase substrate by colorimetric assay. Put shortly:
as §2

The species named for assay [13] is Homo sapiens. The experiment in a line: Selectivity ratio of IC50 for TCPTP (unknown origin) to IC50 for PTP1B (unknown origin).

T3 sequence (P10586 whole entry): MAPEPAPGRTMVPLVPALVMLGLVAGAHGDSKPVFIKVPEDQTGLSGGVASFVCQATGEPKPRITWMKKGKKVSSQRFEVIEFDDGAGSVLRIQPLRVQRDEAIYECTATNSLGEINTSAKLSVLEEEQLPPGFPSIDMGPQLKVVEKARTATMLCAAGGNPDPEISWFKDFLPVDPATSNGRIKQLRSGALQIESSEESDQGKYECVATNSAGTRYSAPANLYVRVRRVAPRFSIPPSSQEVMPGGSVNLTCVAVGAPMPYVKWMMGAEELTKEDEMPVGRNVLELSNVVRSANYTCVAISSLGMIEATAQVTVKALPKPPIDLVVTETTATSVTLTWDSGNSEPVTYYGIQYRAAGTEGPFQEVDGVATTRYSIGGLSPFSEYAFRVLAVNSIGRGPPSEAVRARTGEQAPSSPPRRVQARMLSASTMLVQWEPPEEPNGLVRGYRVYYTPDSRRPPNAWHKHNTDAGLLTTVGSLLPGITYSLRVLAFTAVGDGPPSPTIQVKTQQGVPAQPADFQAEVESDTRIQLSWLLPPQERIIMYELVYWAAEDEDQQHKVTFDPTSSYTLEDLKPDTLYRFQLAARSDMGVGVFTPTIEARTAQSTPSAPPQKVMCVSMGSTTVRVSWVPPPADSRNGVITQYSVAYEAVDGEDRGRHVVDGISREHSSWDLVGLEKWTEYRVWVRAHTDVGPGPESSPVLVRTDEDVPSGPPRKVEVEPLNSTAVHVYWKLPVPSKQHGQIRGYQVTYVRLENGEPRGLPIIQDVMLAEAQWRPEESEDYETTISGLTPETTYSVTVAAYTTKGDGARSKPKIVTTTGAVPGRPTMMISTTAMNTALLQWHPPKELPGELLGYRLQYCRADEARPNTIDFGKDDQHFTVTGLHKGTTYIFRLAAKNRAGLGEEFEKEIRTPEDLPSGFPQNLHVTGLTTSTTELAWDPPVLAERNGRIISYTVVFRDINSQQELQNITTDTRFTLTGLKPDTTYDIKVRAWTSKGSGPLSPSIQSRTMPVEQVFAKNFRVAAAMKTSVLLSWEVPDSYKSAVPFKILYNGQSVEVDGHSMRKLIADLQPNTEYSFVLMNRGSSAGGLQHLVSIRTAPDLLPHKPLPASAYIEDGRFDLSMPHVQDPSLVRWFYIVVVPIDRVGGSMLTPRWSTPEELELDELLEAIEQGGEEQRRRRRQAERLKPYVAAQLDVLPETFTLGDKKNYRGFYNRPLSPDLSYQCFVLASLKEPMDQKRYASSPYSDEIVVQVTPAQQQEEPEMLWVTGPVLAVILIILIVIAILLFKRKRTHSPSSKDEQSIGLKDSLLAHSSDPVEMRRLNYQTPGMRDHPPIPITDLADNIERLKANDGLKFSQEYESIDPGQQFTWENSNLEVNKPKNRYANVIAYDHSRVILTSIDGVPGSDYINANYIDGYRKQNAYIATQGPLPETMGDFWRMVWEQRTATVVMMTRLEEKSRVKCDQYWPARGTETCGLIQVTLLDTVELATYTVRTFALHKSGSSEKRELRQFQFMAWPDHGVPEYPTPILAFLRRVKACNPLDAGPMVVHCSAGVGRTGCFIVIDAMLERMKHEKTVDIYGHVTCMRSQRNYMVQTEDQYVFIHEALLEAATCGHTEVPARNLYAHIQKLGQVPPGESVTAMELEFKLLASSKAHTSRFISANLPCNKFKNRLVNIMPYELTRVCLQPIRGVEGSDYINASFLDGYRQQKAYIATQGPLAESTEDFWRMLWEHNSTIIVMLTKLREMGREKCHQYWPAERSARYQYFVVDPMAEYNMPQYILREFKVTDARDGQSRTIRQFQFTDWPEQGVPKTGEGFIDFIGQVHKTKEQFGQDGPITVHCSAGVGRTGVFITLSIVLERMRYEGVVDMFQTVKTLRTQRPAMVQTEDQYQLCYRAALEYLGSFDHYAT
Chain of Tyrosine-protein phosphatase non-receptor type 6 (P29350 whole entry): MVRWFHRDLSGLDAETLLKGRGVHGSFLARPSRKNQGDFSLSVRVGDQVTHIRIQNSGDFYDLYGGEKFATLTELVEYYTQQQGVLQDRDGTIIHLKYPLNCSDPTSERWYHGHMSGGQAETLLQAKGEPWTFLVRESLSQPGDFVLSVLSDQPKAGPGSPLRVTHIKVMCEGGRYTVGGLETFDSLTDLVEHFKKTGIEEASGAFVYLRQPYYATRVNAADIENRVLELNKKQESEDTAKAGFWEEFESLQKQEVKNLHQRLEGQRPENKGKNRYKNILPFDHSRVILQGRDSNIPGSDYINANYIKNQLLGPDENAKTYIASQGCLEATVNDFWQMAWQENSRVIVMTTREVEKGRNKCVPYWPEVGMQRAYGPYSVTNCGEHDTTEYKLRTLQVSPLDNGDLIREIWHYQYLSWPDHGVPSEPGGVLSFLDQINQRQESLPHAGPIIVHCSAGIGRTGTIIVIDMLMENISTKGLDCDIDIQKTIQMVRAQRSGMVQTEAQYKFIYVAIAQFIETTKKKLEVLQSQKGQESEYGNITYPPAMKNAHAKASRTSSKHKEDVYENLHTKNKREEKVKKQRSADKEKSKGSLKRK

Take `CCOC(=O)/C(O)=C/C(=O)c1cccc(Cn2cc(C(=O)O)c(=O)c3cc(I)ccc32)c1`: the IC50 is 11.5 µM in assay [1]; 12.4 µM in assay [4]; 5.66 µM in assay [8]; “Not Active” in [10]; “Not Active” in assay [12]. This compound gave an inhibition constant Ki in assay [2] of 1.33 µM. Besides, the inhibition in assay [3] and in [9] was below 50% each time. Also, the result in [5] was Active. Besides, the Ratio IC50 is above 10 in the assay filed under Homo sapiens [6], above 10 in the assay filed under Homo sapiens [7] and 2 in the assay filed under Homo sapiens [13]. The outcome in assay [11] was inactive.
